In ChEMBL document CHEMBL4321859, “Unforeseen Possibilities To Investigate the Regulation of Polyamine Metabolism Revealed by Novel C-Methylated Spermine Derivatives” (J Med Chem, 2019):

Experiments:
DU-145 [1] = experiment: Downregulation of intracellular spermidine level in human DU145 Cells assessed per ug DNA at 100 uM after 3 days in presence of SSAO inhibitor aminoguanidine by HPLC method (reference value: 175 +/- 5 pmol/ug); assay type: functional
Summary of the method: (§1)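 DU145 cells exposed to 100 μM analogue for 6 h or 3 days, with or without 1 mM aminoguanidine. Cells were lysed in 50 mM potassium phosphate pH 7.2 with EDTA, Triton X-100 and DTT. Lysate was mixed with sulphosalicylic acid containing diaminoheptane as internal standard. Polyamines, analogue and MeSpd were measured by HPLC and normalized to DNA (PicoGreen), expressed as pmol/μg DNA. Means ± SD, n = 3.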

DU-145 [2] = experiment: Cytotoxicity against human DU145 cells at 100 uM after 3 days; assay type: cell-based; conditions: du-145, 72 h
Summary of the method: (§2)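 DU145 cells grown in high-glucose DMEM with 10% heat-inactivated FBS, 2 mM L-glutamine and gentamycin at 37 °C, 5% CO2. Treated 3 days with 100 μM analogue, with or without 1 mM aminoguanidine. Cells harvested by trypsinization and counted electronically (Coulter counter). Means ± SD, n = 3.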

DU-145 [3] = experiment: Downregulation of intracellular spermine level in human DU145 Cells at 100 uM after 6 hrs by HPLC method (reference value: 106 +/- 4 pmol/ug); assay type: functional; summary of the method: as §1
DU-145 [4] = experiment: Downregulation of intracellular N1-acetylspermidine level in human DU145 cells assessed per ug DNA at 100 uM after 6 hrs by HPLC method (Rvb < 3 pmol/ug); assay type: functional; summary of the method: as §1
DU-145 [5] = experiment: Downregulation of intracellular putrescine level in human DU145 Cells assessed per ug DNA at 100 uM after 6 hrs by HPLC method (reference value: 40 +/- 2 pmol/ug); assay type: functional; summary of the method: as §1
DU-145 [6] = experiment: Downregulation of intracellular N1-acetylspermidine level in human DU145 cells assessed per ug DNA at 100 uM after 3 days in presence of SSAO inhibitor aminoguanidine by HPLC method (reference value: 3 +/- 1 pmol/ug); assay type: functional; summary of the method: as §1
DU-145 [7] = experiment: Downregulation of intracellular spermidine level in human DU145 Cells assessed per ug DNA at 100 uM after 3 days by HPLC method (reference value: 123 +/- 3 pmol/ug); assay type: functional; summary of the method: as §1
[8] = Drug level in human DU145 cells assessed per ug DNA at 100 uM after 6 hrs by HPLC method; assay type: ADME, cell-based; conditions: du-145, 6 h; summary of the method: as §1
[9] = target: Peroxisomal N(1)-acetyl-spermine/spermidine oxidase (Homo sapiens, UniProt Q6QHF9); experiment: (§3) Inhibition of recombinant human APAO at 50 uM using N1-acetylspermidine level as substrate relative to control; conditions: 50 µM
Summary of the method: (§4)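 Competition with natural substrate at fixed 50 μM: spermine for purified bovine plasma SSAO and human recombinant SMOX, N1-acetylspermidine for human recombinant APAO. Analogue tested at 50 μM, with activity expressed relative to reaction without analogue.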

DU-145 [10] = experiment: Downregulation of intracellular spermine level in human DU145 Cells assessed per ug DNA at 100 uM after 3 days in presence of SSAO inhibitor aminoguanidine by HPLC method (reference value: 157 +/- 8 pmol/ug); assay type: functional; summary of the method: as §1
[11] = Drug level in human DU145 cells assessed per ug DNA at 100 uM after 3 days by HPLC method; assay type: ADME, cell-based; conditions: du-145, 72 h; summary of the method: as §1
DU-145 [12] = experiment: Downregulation of intracellular N1-acetylspermidine level in human DU145 cells assessed per ug DNA at 100 uM after 3 days by HPLC method (reference value: 3 pmol/ug); assay type: functional; summary of the method: as §1
DU-145 [13] = experiment: Downregulation of intracellular putrescine level in human DU145 Cells assessed per ug DNA at 100 uM after 3 days by HPLC method (reference value: 19 +/- 2 pmol/ug); assay type: functional; summary of the method: as §1
[14] = Drug metabolism in human DU145 cells at 100 uM assessed as methylspermidine metabolite level assessed per ug DNA after 3 days by HPLC method; assay type: ADME, cell-based; conditions: du-145, 72 h; summary of the method: as §1
DU-145 [15] = experiment: Downregulation of intracellular spermine level in human DU145 Cells at 100 uM after 3 days by HPLC method (reference value: 102 +/- 4 pmol/ug); assay type: functional; summary of the method: as §1
[16] = Drug metabolism in human DU145 cells at 100 uM assessed as methylspermidine metabolite level assessed per ug DNA in presence of SSAO inhibitor aminoguanidine after 3 days by HPLC method; assay type: ADME, cell-based; conditions: du-145, 72 h; summary of the method: as §1
[17] = Drug uptake in human DU145 cells assessed as reduction in [14C]-spermine uptake at 1 to 100 uM by competition based assay; assay type: ADME, cell-based; conditions: du-145, 100 µM
DU-145 [18] = experiment: Downregulation of intracellular spermidine level in human DU145 Cells assessed per ug DNA at 100 uM after 6 hrs by HPLC method (reference value: 134 +/- 7 pmol/ug); assay type: functional; summary of the method: as §1
[19] = Drug level in human DU145 cells at 100 uM in presence of SSAO inhibitor aminoguanidine after 3 days by HPLC method; assay type: ADME, cell-based; conditions: du-145, 72 h; summary of the method: as §1
DU-145 [20] = experiment: Cytotoxicity against human DU145 cells at 100 uM in presence of SSAO inhibitor aminoguanidine after 3 days; assay type: cell-based; conditions: du-145, 72 h; summary of the method: as §2
[21] = target: APAO (peroxisomal N(1)-acetyl-spermine/spermidine oxidase) (Homo sapiens, UniProt Q6QHF9); experiment: as §3; conditions: recombinant human APAO, probe N1-acetylspermidine; summary of the method: as §4
[22] = Drug metabolism in human DU145 cells at 100 uM assessed as methylspermidine metabolite level assessed per ug DNA after 6 hrs by HPLC method; assay type: ADME, cell-based; conditions: du-145, 6 h; summary of the method: as §1
[23] = target: T1, Amine oxidase [copper-containing] 3 (Bos taurus, UniProt Q9TTK6); experiment: Substrate activity at bovine plasma SSAO at 5 mM relative to spermine; assay type: ADME; conditions: cattle, 5000 µM
T1 sequence (Q9TTK6 whole entry): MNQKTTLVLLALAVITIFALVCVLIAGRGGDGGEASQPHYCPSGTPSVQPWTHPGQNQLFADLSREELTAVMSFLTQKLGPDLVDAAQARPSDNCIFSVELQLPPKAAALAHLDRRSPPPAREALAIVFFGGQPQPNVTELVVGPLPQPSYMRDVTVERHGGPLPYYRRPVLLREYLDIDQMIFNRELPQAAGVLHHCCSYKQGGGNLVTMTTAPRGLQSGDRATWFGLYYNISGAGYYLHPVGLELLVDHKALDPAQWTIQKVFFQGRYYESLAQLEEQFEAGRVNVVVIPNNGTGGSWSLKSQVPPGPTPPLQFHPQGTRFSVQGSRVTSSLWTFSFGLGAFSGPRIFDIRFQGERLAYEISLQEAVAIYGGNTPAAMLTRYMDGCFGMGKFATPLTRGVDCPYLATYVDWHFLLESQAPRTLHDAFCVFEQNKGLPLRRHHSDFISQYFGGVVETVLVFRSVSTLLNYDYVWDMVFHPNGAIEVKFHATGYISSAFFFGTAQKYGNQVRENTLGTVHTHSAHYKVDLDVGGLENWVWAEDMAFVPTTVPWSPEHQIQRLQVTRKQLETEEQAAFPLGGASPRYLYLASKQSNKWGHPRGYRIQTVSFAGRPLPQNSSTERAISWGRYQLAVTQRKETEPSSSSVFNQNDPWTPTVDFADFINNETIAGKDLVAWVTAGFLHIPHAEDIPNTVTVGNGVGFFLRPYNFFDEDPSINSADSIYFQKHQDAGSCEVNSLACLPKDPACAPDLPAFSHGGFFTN
Summary of the method: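 Purified bovine plasma SSAO given analogue as substrate at 5 mM, the same saturating concentration used for spermine. Activity compared with spermine. Means ± SD, n = 3.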

Sequence of Peroxisomal N(1)-acetyl-spermine/spermidine oxidase (Q6QHF9 whole entry): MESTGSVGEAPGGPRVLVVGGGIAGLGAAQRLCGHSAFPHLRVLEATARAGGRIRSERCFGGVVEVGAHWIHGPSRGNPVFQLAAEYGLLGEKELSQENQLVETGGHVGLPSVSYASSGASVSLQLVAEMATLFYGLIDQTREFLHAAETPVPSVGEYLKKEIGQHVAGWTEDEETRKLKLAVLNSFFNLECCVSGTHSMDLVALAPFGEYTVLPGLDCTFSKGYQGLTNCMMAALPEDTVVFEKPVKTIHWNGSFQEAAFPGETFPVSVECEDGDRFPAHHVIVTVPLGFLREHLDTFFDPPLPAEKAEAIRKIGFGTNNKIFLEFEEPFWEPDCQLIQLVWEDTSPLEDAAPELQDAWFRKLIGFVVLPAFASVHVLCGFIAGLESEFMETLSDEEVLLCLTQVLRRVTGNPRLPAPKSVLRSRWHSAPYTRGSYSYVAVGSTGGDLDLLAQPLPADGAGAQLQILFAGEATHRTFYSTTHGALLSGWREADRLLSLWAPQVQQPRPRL
Sequence of APAO (peroxisomal N(1)-acetyl-spermine/spermidine oxidase) (Q6QHF9 whole entry): as above

CC(N)CCNCCCCNCCC(C)N (stereo unspecified)
Activity (DU-145 [1]): 3 pmol | Activity (DU-145 [2]): Non-Toxic | Activity (DU-145 [3]): 84 pmol | Activity (DU-145 [4]): 5 pmol | Activity (DU-145 [5]): 15 pmol | Activity (DU-145 [6]): <3 pmol | Activity (DU-145 [7]): 13 pmol | Drug uptake [8]: 70 pmol | inhibition (INH) [9]: Not Active | Activity (DU-145 [10]): 19 pmol | Drug uptake [11]: 168 pmol | Activity (DU-145 [12]): <3 pmol | Activity (DU-145 [13]): <3 pmol | Drug metabolism [14]: 4 pmol | Activity (DU-145 [15]): 27 pmol | Drug metabolism [16]: 10 pmol | Activity [17]: Active | Activity (DU-145 [18]): 105 pmol | Drug uptake [19]: 217 pmol | Activity (DU-145 [20]): Non-Toxic

CC(CCN)NCCCCNC(C)CCN (stereo unspecified)
Activity (DU-145 [1]): 31 pmol | Activity (DU-145 [2]): Non-Toxic | Activity (DU-145 [3]): 80 pmol | Activity (DU-145 [4]): 3 pmol | Activity (DU-145 [5]): 27 pmol | Activity (DU-145 [7]): 34 pmol | Drug uptake [8]: 26 pmol | inhibition at 50 µM [21]: 45% | Activity (DU-145 [10]): 68 pmol | Drug uptake [11]: 29 pmol | Activity (DU-145 [12]): <3 pmol | Drug metabolism [22]: 34 pmol | Activity (DU-145 [13]): 12 pmol | Drug metabolism [14]: 116 pmol | Activity (DU-145 [15]): 69 pmol | Drug metabolism [16]: 44 pmol | Activity [17]: Active | Activity [23]: 30% | Activity (DU-145 [18]): 79 pmol | Drug uptake [19]: 191 pmol | Activity (DU-145 [20]): Non-Toxic

CC(CN)CNCCCCNCC(C)CN (stereo unspecified)
Activity (DU-145 [1]): <3 pmol | Activity (DU-145 [2]): Non-Toxic | Activity (DU-145 [3]): 76 pmol | Activity (DU-145 [4]): 4 pmol | Activity (DU-145 [5]): 10 pmol | Activity (DU-145 [7]): 13 pmol | Drug uptake [8]: 59 pmol | inhibition (INH) [9]: Not Active | Activity (DU-145 [10]): 33 pmol | Drug uptake [11]: 147 pmol | Activity (DU-145 [13]): <3 pmol | Drug metabolism [14]: 20 pmol | Activity (DU-145 [15]): 40 pmol | Activity [17]: Active | Activity (DU-145 [18]): 99 pmol | Drug uptake [19]: 222 pmol | Activity (DU-145 [20]): Non-Toxic

NCCCNCCCCNCCCN [SPERMINE]
Activity (DU-145 [2]): Non-Toxic | Activity [17]: Active | Activity (DU-145 [20]): Toxic
